Experimental data from ChEMBL document CHEMBL3421585, “Structure-Based Design of Potent and Selective Inhibitors of the Metabolic Kinase PFKFB3” (J Med Chem, 2015).
Values after ≈ are worked out from the molar mass of the structure shown.

Columns and labels:
[1] = molecular target: T1, 6-phosphofructo-2-kinase/fructose-2,6-bisphosphatase 3 (Homo sapiens, UniProt Q16875); experiment: Inhibition of PFKFB3 in human A549 cells assessed as decrease in lactate secretion after 4 hrs; type: cell-based
Method in brief: (§1)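 A549 cells; fructose-1,6-bisphosphate or lactate production measured.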

[2] = tested on: A549; experiment: Cytotoxicity against human A549 cells assessed as cell viability after 4 hrs; type: cell-based; settings: a549, 4 h
[3] = molecular target: 6-phosphofructo-2-kinase/fructose-2,6-bisphosphatase 1 (Homo sapiens, UniProt P16118); experiment: Inhibition of recombinant human PFKFB1 using fructose 6 phosphate as substrate assessed as ADP generation after 1 hr by ADP Glo assay
[4] = molecular target: T1, 6-phosphofructo-2-kinase/fructose-2,6-bisphosphatase 3; experiment: Inhibition of recombinant human PFKFB3 using fructose 6 phosphate as substrate assessed as ADP generation after 1 hr by ADP Glo assay
[5] = Lipophilicity, log D of the compound at pH 7.4; settings: buffer
[6] = molecular target: T1, 6-phosphofructo-2-kinase/fructose-2,6-bisphosphatase 3; experiment: Inhibition of PFKFB3 in human A549 cells assessed as reduction of fructose-1,6-bisphosphate formation after 4 hrs by MS/MS analysis; type: cell-based; method in brief: as §1
[7] = molecular target: 6-phosphofructo-2-kinase/fructose-2,6-bisphosphatase 2 (Homo sapiens, UniProt O60825); experiment: Inhibition of recombinant human PFKFB2 using fructose 6 phosphate as substrate assessed as ADP generation after 1 hr by ADP Glo assay
[8] = Fraction unbound in mouse plasma; type: ADME, cell-free
[9] = Fraction unbound in rat plasma; type: ADME, cell-free
[10] = Half life in CD1 mouse at 2.5 uM/kg, iv; type: ADME, organism-based; settings: in vivo
Method in brief: (§2)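 CD1 mice dosed po and iv at 2.5 µMol/kg.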

[11] = Half life in Wistar rat at 2.5 uM/kg, iv; type: ADME, organism-based; settings: in vivo
Method in brief: (§3)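 Male Wistar Han rats, 10-12 weeks old (n=2), given 3.1 µMol/kg po and 2.5 µMol/kg iv in 5% DMSO / 95% Captisol (30% in water).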

[12] = Efflux ratio of apparent intrinsic permeability in human Caco2 cells; type: ADME, cell-based; settings: Caco-2
[13] = Cmax in nude mouse at 124 umol/kg; type: ADME, organism-based; design: dose 124 umol/kg; settings: in vivo
[14] = Aqueous solubility of the compound at pH 7.4; type: physicochemical; settings: buffer
[15] = AUC in nude mouse at 124 umol/kg; type: ADME, organism-based; settings: plasma
[16] = Half life in rat hepatocytes; type: ADME, cell-based, Hepatocyte
[17] = Volume of distribution at steady state in Wistar rat at 3.1 uM/kg, po and 2.5 uM/kg, iv; type: ADME, organism-based; settings: in vivo, read-out: Vdss; method in brief: as §3
[18] = Volume of distribution at steady state in CD1 mouse at 2.5 uM/kg, po and iv; type: ADME, organism-based; settings: in vivo, read-out: Vdss; method in brief: as §2
[19] = Clearance in CD1 mouse at 2.5 uM/kg, po and iv; type: ADME, organism-based; settings: in vivo; method in brief: as §2
[20] = Fraction unbound in human plasma; type: ADME, cell-free
[21] = organism: Homo sapiens; experiment: Selectivity ratio of IC50 for recombinant human PFKFB2 to IC50 for recombinant human PFKFB3
Method in brief: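 Ratio of the PFKFB2 enzyme IC50 to the PFKFB3 enzyme IC50. Each IC50 is the mean of at least two independent measurements, reported in micromolar, with SEM ±0.2 log units.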

[22] = Clearance in Wistar rat at 3.1 uM/kg, po and […] uM/kg, iv; type: ADME, organism-based; settings: in vivo
[23] = Half life in mouse hepatocytes; type: ADME, cell-based, Hepatocyte
[24] = Oral bioavailability in CD1 mouse at 2.5 uM/kg; type: ADME, organism-based; settings: in vivo; method in brief: as §2
[25] = Half life in human hepatocytes; type: ADME, cell-based, Hepatocyte
[26] = Apparent intrinsic permeability in human Caco2 cells at pH 6.5; type: ADME, cell-based; settings: Caco-2, pH 6.5

T1 sequence (Q16875 whole entry): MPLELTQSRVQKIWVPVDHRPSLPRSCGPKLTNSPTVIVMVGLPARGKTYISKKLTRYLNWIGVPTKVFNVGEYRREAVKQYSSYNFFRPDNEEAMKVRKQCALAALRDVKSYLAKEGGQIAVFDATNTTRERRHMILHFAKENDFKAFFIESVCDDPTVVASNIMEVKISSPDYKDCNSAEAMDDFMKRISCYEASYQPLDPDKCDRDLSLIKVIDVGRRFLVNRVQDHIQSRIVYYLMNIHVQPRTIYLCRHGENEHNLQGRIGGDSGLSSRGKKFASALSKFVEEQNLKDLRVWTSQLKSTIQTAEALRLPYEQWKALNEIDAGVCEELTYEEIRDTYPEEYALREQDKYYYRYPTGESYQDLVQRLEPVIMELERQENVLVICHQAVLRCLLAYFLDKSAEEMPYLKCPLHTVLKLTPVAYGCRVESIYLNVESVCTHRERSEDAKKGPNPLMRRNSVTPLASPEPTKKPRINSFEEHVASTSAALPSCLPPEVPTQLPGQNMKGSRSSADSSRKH
Chain of 6-phosphofructo-2-kinase/fructose-2,6-bisphosphatase 2 (O60825 whole entry): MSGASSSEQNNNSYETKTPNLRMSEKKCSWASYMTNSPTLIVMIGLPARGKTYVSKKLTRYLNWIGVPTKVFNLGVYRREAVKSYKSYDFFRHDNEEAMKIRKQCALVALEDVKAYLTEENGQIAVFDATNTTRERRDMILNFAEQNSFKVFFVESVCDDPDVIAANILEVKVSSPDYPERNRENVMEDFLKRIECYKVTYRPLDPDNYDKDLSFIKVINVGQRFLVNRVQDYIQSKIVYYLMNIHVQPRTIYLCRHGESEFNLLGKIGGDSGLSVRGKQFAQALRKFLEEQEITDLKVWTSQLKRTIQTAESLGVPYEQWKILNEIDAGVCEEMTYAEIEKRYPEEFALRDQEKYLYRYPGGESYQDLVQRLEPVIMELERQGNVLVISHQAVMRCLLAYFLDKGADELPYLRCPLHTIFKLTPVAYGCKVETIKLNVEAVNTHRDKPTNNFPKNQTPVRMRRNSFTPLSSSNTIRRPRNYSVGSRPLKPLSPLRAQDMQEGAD
Chain of 6-phosphofructo-2-kinase/fructose-2,6-bisphosphatase 1 (P16118 whole entry): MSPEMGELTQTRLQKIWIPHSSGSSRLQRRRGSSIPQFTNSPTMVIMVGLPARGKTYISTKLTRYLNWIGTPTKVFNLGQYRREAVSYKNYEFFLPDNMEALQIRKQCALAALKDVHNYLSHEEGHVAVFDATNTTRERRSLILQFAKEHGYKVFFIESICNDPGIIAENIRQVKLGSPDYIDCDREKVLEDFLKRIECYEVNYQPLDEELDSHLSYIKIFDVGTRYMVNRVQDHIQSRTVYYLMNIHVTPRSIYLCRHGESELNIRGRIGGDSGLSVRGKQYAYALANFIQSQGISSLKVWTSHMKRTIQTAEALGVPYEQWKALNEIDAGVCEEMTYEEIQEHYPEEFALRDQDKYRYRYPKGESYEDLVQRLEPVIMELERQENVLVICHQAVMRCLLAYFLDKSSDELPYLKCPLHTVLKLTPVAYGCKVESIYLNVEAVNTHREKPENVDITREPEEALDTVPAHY

Row | SMILES | IC50 [1] [µM] | IC50 [3] [µM] | IC50 [4] [µM] | logD [5] | IC50 [6] [µM] | IC50 [7] [µM] | further results
1 | CC(C)Cn1c(N)c(C#N)c2cc(Oc3ccc(NC(=O)CN)cc3)ccc21 | 16.4 | 3.18 | 0.177 | 3.2 | > 30 | 2.52 | Activity [2]: Toxic
2 | Cc1noc(C)c1Cn1nc(C#N)c2cc(Oc3ccc(NC(=O)[C@@H]4CCCN4)cc3)ccc21 |  | 0.191 | 0.003 |  | 0.067 | 0.025 | 
3 | CN(C)C(=O)Cn1c(N)c(C#N)c2cc(Oc3ccc(NC(=O)CN)cc3)ccc21 | > 30 | 2.53 | 0.343 | 0.5 | > 30 | 6.84 | 
4 | CC(C)Cn1cc(C#N)c2cc(N(C)c3ccc(NC(=O)[C@@H]4CCCN4)cc3)ccc21 | 13.7 | 5 | 0.075 | 3.8 | > 30 | 0.141 | Activity [2]: Toxic
5 | CN(C)CCn1cc(C#N)c2cc(Oc3ccc(NC(=O)[C@@H]4CCCN4)cc3)ccc21 | > 30 | 53.8 | 0.256 | 2.1 | 7.48 | > 100 | 
6 | CCn1cc(C#N)c2cc(Oc3ccc(NC(=O)[C@H]4CCCN4)cc3)ccc21 | > 30 | > 100 | 70.9 | 2.8 |  | > 100 | 
7 | N#Cc1cn(CC2CCOCC2)c2ccc(Oc3ccc(NC(=O)[C@@H]4CCCN4)cc3)cc12 | > 30 | 3.47 | 0.048 | 2.8 | 0.633 | 0.429 | 
8 | N#Cc1c[nH]c2ccc(Oc3ccc(NC(=O)CN)cc3)cc12 |  | 37.6 | 2.01 | 2.1 |  | 63.2 | 
9 | N#Cc1c(N)[nH]c2ccc(Oc3ccc(NC(=O)CN)cc3)cc12 |  | > 100 | 2.32 | 1.6 |  | 53.8 | 
10 | CCn1cc(C#N)c2cc(Oc3ccc(NC(=O)CN(C)C)cc3)ccc21 | > 30 | 62.9 | 9.83 |  |  | 76.1 | 
11 | CC(=O)Nc1ccc(Oc2ccc3[nH]c(N)c(C#N)c3c2)cc1 |  | 24 | > 100 | 2.8 |  | > 100 | 
12 | CC(C)Cn1cc(C#N)c2cc(Oc3ccc(NC(=O)[C@@H]4CCCN4)cc3)ccc21 | 5.77 | 2.06 | 0.023 | 3.5 | 0.343 | 0.384 | fraction unbound [8]: 0.0164; fraction unbound [9]: < 0.0003; half-life at […] [10]: 84 min; half-life at […] [11]: 204 min; Activity [2]: Toxic; efflux ratio [12]: 4.6; Cmax [13]: 35 µM; solubility [14]: 48 µM (≈ 19.3 µg/mL); AUC [15]: 259 µM·h; half-life [16]: 21 min; Vd [17]: 0.4 L/kg; Vd at […] [18]: 3.3 L/kg; clearance at […] [19]: 38 mL/min/kg; fraction unbound [20]: 0.0033; Ratio IC50 [21]: 17; clearance [22]: 2 mL/min/kg; half-life [23]: 21 min; bioavailability at […] [24]: 42%; half-life [25]: 28 min; Papp [26]: 13.4 ×10⁻⁶ cm/s
13 | CC(C)Cn1cc(C#N)c2cc(Sc3ccc(NC(=O)[C@@H]4CCCN4)cc3)ccc21 | 14 | 1.66 | 0.111 | > 4.3 |  | 0.19 | Activity [2]: Toxic
14 | Cn1cc(-c2c[nH]c3ccc(Oc4ccc(NC(=O)[C@@H]5CCCN5)cc4)cc23)cn1 | > 30 | 27.4 | 0.114 | 2.3 | > 30 | 3.57 | 
15 | CCn1cc(C#N)c2cc(Oc3ccc(NC(=O)[C@@H]4CCCN4)cc3)ccc21 | 12 | 22.1 | 0.112 | 2.9 | 3.05 | 1.82 | Activity [2]: Non-toxic
16 | CC(C)Cn1cc(C#N)c2cc(S(=O)(=O)c3ccc(NC(=O)[C@@H]4CCCN4)cc3)ccc21 | 24.7 | 0.321 | 37.7 | 2.9 | > 30 | > 100 | 
17 | N#Cc1cn(Cc2ccccc2)c2ccc(Oc3ccc(NC(=O)[C@@H]4CCCN4)cc3)cc12 | 6.95 | 1.83 | 0.02 | 3.9 |  | 0.188 | Activity [2]: Toxic
18 | CN1Cc2cc(-n3cc(C#N)c4cc(Oc5ccc(NC(=O)[C@@H]6CCCN6)cc5)ccc43)ccc2C1=O | 2.18 | 0.701 | 0.008 | 3 | 0.14 | 0.108 | Activity [2]: Non-toxic
19 | N#Cc1c(N)[nH]c2ccc(Oc3ccc(NC(=O)[C@H](N)CO)cc3)cc12 |  | 61.5 | > 100 | 1.6 |  | > 100 | 

Row | SMILES | IC50 [1] [µM] | IC50 [3] [µM] | IC50 [4] [µM] | logD [5] | IC50 [6] [µM] | IC50 [7] [µM] | further results
20 | CCn1cc(C#N)c2cc(Oc3ccc(NC(=O)[C@@H]4CCCCN4)cc3)ccc21 | > 30 | 86.3 | 2.2 | 2.7 |  | 22 | 
21 | CC(C)Cn1cc(C#N)c2cc(Cc3ccc(NC(=O)[C@@H]4CCCN4)cc3)ccc21 | > 30 | 5.92 | 0.199 | 3.9 | > 30 | 1.45 | 
22 | CC(C)Cn1cc(C#N)c2cc(Nc3ccc(NC(=O)[C@@H]4CCCN4)cc3)ccc21 | > 30 | 36.6 | 1.57 | 2.7 |  | 6.15 | 
23 | CC(C)Cn1nc(C#N)c2cc(Oc3ccc(NC(=O)[C@@H]4CCCN4)cc3)ccc21 | 15.4 | 0.294 | 0.004 | 3.6 | 0.297 | 0.015 | Activity [2]: Toxic; Ratio IC50 [21]: 4
24 | Cn1cc(-c2cn(C)c3ccc(Oc4ccc(NC(=O)[C@@H]5CCCN5)cc4)cc23)cn1 | 9.71 | 2.35 | 0.021 | 1.9 | 0.979 | 0.818 | Activity [2]: Non-toxic
25 | Cn1c(N)c(C#N)c2cc(Oc3ccc(NC(=O)CN)cc3)ccc21 | > 30 | 38.2 | 0.815 | 1.9 |  | 21.1 | 
26 | CCn1c(N)c(C#N)c2cc(Oc3ccc(NC(=O)CN)cc3)ccc21 | > 30 | 25 | 0.514 | 2 | > 30 | 9.18 | 
27 | CCn1cc(C#N)c2cc(Oc3ccc(N(C)C(=O)[C@@H]4CCCN4)cc3)ccc21 | > 30 | 72.3 | 23.1 | 1.9 |  | 76.5 | 
28 | N#Cc1c(N)[nH]c2ccc(Oc3ccc(NC(=O)[C@@H](N)CO)cc3)cc12 | > 30 | 51.1 | 0.575 | 1.9 | > 30 | 26.9 | 
29 | CCn1cc(C#N)c2cc(Oc3ccc(NC(=O)CNC)cc3)ccc21 | > 30 | 20.4 | 0.83 | 2.7 |  | 24.9 | 
30 | CCn1cc(C#N)c2cc(Oc3ccc(NC(=O)[C@@H]4CCC(=O)N4)cc3)ccc21 | > 30 | > 100 | 0.531 |  |  | 23.7 | 
31 | CCn1cc(C#N)c2cc(Oc3ccc(NC(=O)[C@@H]4CCN4)cc3)ccc21 | 19.6 | 3.74 | 0.086 |  |  |  | 
32 | N#Cc1c(N)n(Cc2ccccc2)c2ccc(Oc3ccc(NC(=O)CN)cc3)cc12 | 12.6 | 2.66 | 0.104 | 2.9 | > 30 | 1.48 | Activity [2]: Toxic
33 | N#Cc1cn(-c2ccccc2)c2ccc(Oc3ccc(NC(=O)[C@@H]4CCCN4)cc3)cc12 | 8.71 | 1.93 | 0.027 | > 4.3 |  | 0.374 | Activity [2]: Toxic
34 | O=C(/C=C/c1cccnc1)c1ccncc1 |  |  | > 100 |  |  |  | 
35 | CCn1cc(C#N)c2cc(Oc3ccc(NC(=O)CN)cc3)ccc21 | > 30 | 18.4 | 0.562 | 2.5 |  | 22.8 | 
36 | CNC(=O)Cn1cc(C#N)c2cc(Oc3ccc(NC(=O)[C@@H]4CCCN4)cc3)ccc21 | > 30 | 16.9 | 0.111 | 1.4 | 14 | 2.35 | 
37 | Cc1noc(C)c1Cn1cc(C#N)c2cc(Oc3ccc(NC(=O)[C@@H]4CCCN4)cc3)ccc21 | > 30 | 1.13 | 0.011 | 2.8 | 0.281 | 0.159 | 
